Test results: ChEMBL document CHEMBL1208662, “Antimicrobial activity and a SAR study of some novel benzimidazole derivatives bearing hydrazone moiety” (Eur J Med Chem, 2010)
In brackets after ≈: the same amount, converted by molar mass.

Tests used:
Escherichia coli [1] = assay: Antimicrobial activity against Escherichia coli 35218 by broth microdilution method; assay type: functional
Method in brief: (§1)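 CLSI M7-A7 broth microdilution, two-fold serial dilutions 800 down to 1.5625 μg/mL in Mueller–Hinton broth, pH 7. Compounds dissolved in DMSO; DMSO-only solvent control. Overnight cultures at 35 ± 1 °C, inoculum matched to McFarland 0.5, final 0.5-2.5 × 10^5 cfu/mL. MIC taken as last well without growth, µg/mL. Run twice. Chloramphenicol reference.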

Escherichia coli [2] = assay: Antimicrobial activity against Escherichia coli 25922 by broth microdilution method; assay type: functional; method in brief: as §1
Proteus vulgaris = assay: Antimicrobial activity against Proteus vulgaris by broth microdilution method; assay type: functional; method in brief: as §1
Salmonella typhimurium = assay: Antimicrobial activity against Salmonella Typhimurium by broth microdilution method; assay type: functional, Salmonella enterica subsp. enterica serovar Typhimurium; details: Salmonella enterica; method in brief: as §1
Klebsiella pneumoniae = assay: Antimicrobial activity against Klebsiella pneumoniae by broth microdilution method; assay type: functional; method in brief: as §1
Pseudomonas aeruginosa = assay: Antimicrobial activity against Pseudomonas aeruginosa by broth microdilution method; assay type: functional; method in brief: as §1
Listeria monocytogenes = assay: Antimicrobial activity against Listeria monocytogenes by broth microdilution method; assay type: functional; method in brief: as §1
Staphylococcus aureus = assay: Antimicrobial activity against Staphylococcus aureus by broth microdilution method; assay type: functional; method in brief: as §1
Enterococcus faecalis = assay: Antimicrobial activity against Enterococcus faecalis by broth microdilution method; assay type: functional; method in brief: as §1
Bacillus subtilis = assay: Antimicrobial activity against Bacillus subtilis by broth microdilution method; assay type: functional; method in brief: as §1
Candida albicans = assay: Antimicrobial activity against Candida albicans by broth microdilution method; assay type: functional
Method in brief: (§2)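 Yeasts grown overnight at 35 ± 1 °C in Sabouraud dextrose broth. Tested by CLSI M7-A7 broth microdilution in Sabouraud dextrose broth, pH 7, two-fold serial dilutions 800 down to 1.5625 μg/mL of DMSO-dissolved compound. DMSO-only control. Inoculum matched to McFarland 0.5, final 0.5-2.5 × 10^5 cfu/mL. MIC is last well without growth, µg/mL. Duplicate readings. Ketoconazole reference.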

Nakaseomyces glabratus = assay: Antimicrobial activity against Candida glabrata by broth microdilution method; assay type: functional; method in brief: as §2
Candida tropicalis = assay: Antimicrobial activity against Candida tropicalis by broth microdilution method; assay type: functional; method in brief: as §2
[3] = Toxicity in Artemia salina after 24 hrs; assay type: organism-based; details: in vivo

| SMILES | MIC (Escherichia coli [1]) [mg/L] | MIC (Escherichia coli [2]) [mg/L] | MIC (Proteus vulgaris) [mg/L] | MIC (Salmonella typhimurium) [mg/L] | MIC (Klebsiella pneumoniae) [mg/L] | MIC (Pseudomonas aeruginosa) [mg/L] | MIC (Listeria monocytogenes) [mg/L] | MIC (Staphylococcus aureus) [mg/L] | MIC (Enterococcus faecalis) [mg/L] | MIC (Bacillus subtilis) [mg/L] | MIC (Candida albicans) [mg/L] | MIC (Nakaseomyces glabratus) [mg/L] | MIC (Candida tropicalis) [mg/L] | LC50 at 24 h [3] [mg/L] |
| --- | --- | --- | --- | --- | --- | --- | --- | --- | --- | --- | --- | --- | --- | --- |
| O=C(N/N=C/c1ccccc1)c1ccc(-c2nc3ccccc3[nH]2)cc1 | 25 (≈ 73.4 µM) | 100 (≈ 294 µM) | 50 (≈ 147 µM) | 12.5 (≈ 36.7 µM) | 25 (≈ 73.4 µM) | 25 (≈ 73.4 µM) | 400 (≈ 1180 µM) | 25 (≈ 73.4 µM) | 12.5 (≈ 36.7 µM) | 25 (≈ 73.4 µM) | 50 (≈ 147 µM) | 100 (≈ 294 µM) | 100 (≈ 294 µM) | – |
| O=C(N/N=C/c1ccc(O)cc1)c1ccc(-c2nc3ccccc3[nH]2)cc1 | 25 (≈ 70.1 µM) | 100 (≈ 281 µM) | 25 (≈ 70.1 µM) | 25 (≈ 70.1 µM) | 25 (≈ 70.1 µM) | 25 (≈ 70.1 µM) | 400 (≈ 1120 µM) | 50 (≈ 140 µM) | 25 (≈ 70.1 µM) | 25 (≈ 70.1 µM) | 100 (≈ 281 µM) | 100 (≈ 281 µM) | 100 (≈ 281 µM) | – |
| CN(C)c1ccc(/C=N/NC(=O)c2ccc(-c3nc4ccccc4[nH]3)cc2)cc1 | 25 (≈ 65.2 µM) | 100 (≈ 261 µM) | 50 (≈ 130 µM) | 25 (≈ 65.2 µM) | 50 (≈ 130 µM) | 25 (≈ 65.2 µM) | 200 (≈ 522 µM) | 50 (≈ 130 µM) | 25 (≈ 65.2 µM) | 25 (≈ 65.2 µM) | 100 (≈ 261 µM) | 50 (≈ 130 µM) | 100 (≈ 261 µM) | – |
| O=C(N/N=C/c1ccc(Cl)cc1)c1ccc(-c2nc3ccccc3[nH]2)cc1 | 25 (≈ 66.7 µM) | 100 (≈ 267 µM) | 25 (≈ 66.7 µM) | 6.25 (≈ 16.7 µM) | 12.5 (≈ 33.3 µM) | 25 (≈ 66.7 µM) | 100 (≈ 267 µM) | 12.5 (≈ 33.3 µM) | 12.5 (≈ 33.3 µM) | 25 (≈ 66.7 µM) | 50 (≈ 133 µM) | 50 (≈ 133 µM) | 50 (≈ 133 µM) | > 1000 |
| O=C(N/N=C/c1ccc(Br)cc1)c1ccc(-c2nc3ccccc3[nH]2)cc1 | 25 (≈ 59.6 µM) | 50 (≈ 119 µM) | 25 (≈ 59.6 µM) | 12.5 (≈ 29.8 µM) | 12.5 (≈ 29.8 µM) | 25 (≈ 59.6 µM) | 200 (≈ 477 µM) | 25 (≈ 59.6 µM) | 12.5 (≈ 29.8 µM) | 25 (≈ 59.6 µM) | 100 (≈ 239 µM) | 100 (≈ 239 µM) | 50 (≈ 119 µM) | > 1000 |
| O=C(N/N=C/c1ccc(F)cc1)c1ccc(-c2nc3ccccc3[nH]2)cc1 | 25 (≈ 69.8 µM) | 50 (≈ 140 µM) | 50 (≈ 140 µM) | 6.25 (≈ 17.4 µM) | 25 (≈ 69.8 µM) | 50 (≈ 140 µM) | 200 (≈ 558 µM) | 50 (≈ 140 µM) | 25 (≈ 69.8 µM) | 25 (≈ 69.8 µM) | 100 (≈ 279 µM) | 100 (≈ 279 µM) | 50 (≈ 140 µM) | – |
| Cc1ccc(/C=N/NC(=O)c2ccc(-c3nc4ccccc4[nH]3)cc2)cc1 | 25 (≈ 70.5 µM) | 100 (≈ 282 µM) | 25 (≈ 70.5 µM) | 6.25 (≈ 17.6 µM) | 12.5 (≈ 35.3 µM) | 50 (≈ 141 µM) | 200 (≈ 564 µM) | 25 (≈ 70.5 µM) | 12.5 (≈ 35.3 µM) | 50 (≈ 141 µM) | 100 (≈ 282 µM) | 100 (≈ 282 µM) | 100 (≈ 282 µM) | > 1000 |
| COc1ccc(/C=N/NC(=O)c2ccc(-c3nc4ccccc4[nH]3)cc2)cc1 | 25 (≈ 67.5 µM) | 50 (≈ 135 µM) | 50 (≈ 135 µM) | 6.25 (≈ 16.9 µM) | 25 (≈ 67.5 µM) | 25 (≈ 67.5 µM) | 200 (≈ 540 µM) | 25 (≈ 67.5 µM) | 12.5 (≈ 33.7 µM) | 25 (≈ 67.5 µM) | 100 (≈ 270 µM) | 50 (≈ 135 µM) | 50 (≈ 135 µM) | – |
| O=C(N/N=C/c1ccc([N+](=O)[O-])cc1)c1ccc(-c2nc3ccccc3[nH]2)cc1 | 25 (≈ 64.9 µM) | 100 (≈ 259 µM) | 50 (≈ 130 µM) | 12.5 (≈ 32.4 µM) | 25 (≈ 64.9 µM) | 50 (≈ 130 µM) | 200 (≈ 519 µM) | 25 (≈ 64.9 µM) | 25 (≈ 64.9 µM) | 50 (≈ 130 µM) | 50 (≈ 130 µM) | 100 (≈ 259 µM) | 100 (≈ 259 µM) | – |
| O=C(N/N=C/c1ccc(C(F)(F)F)cc1)c1ccc(-c2nc3ccccc3[nH]2)cc1 | 25 (≈ 61.2 µM) | 100 (≈ 245 µM) | 50 (≈ 122 µM) | 12.5 (≈ 30.6 µM) | 25 (≈ 61.2 µM) | 50 (≈ 122 µM) | 200 (≈ 490 µM) | 25 (≈ 61.2 µM) | 12.5 (≈ 30.6 µM) | 50 (≈ 122 µM) | 100 (≈ 245 µM) | 100 (≈ 245 µM) | 50 (≈ 122 µM) | – |
| O=C(O)c1ccc(/C=N/NC(=O)c2ccc(-c3nc4ccccc4[nH]3)cc2)cc1 | 50 (≈ 130 µM) | 200 (≈ 520 µM) | 100 (≈ 260 µM) | 25 (≈ 65 µM) | 50 (≈ 130 µM) | 100 (≈ 260 µM) | 400 (≈ 1040 µM) | 50 (≈ 130 µM) | 50 (≈ 130 µM) | 50 (≈ 130 µM) | 200 (≈ 520 µM) | 200 (≈ 520 µM) | 200 (≈ 520 µM) | – |
| N#Cc1ccc(/C=N/NC(=O)c2ccc(-c3nc4ccccc4[nH]3)cc2)cc1 | 25 (≈ 68.4 µM) | 100 (≈ 274 µM) | 50 (≈ 137 µM) | 12.5 (≈ 34.2 µM) | 12.5 (≈ 34.2 µM) | 50 (≈ 137 µM) | 200 (≈ 547 µM) | 25 (≈ 68.4 µM) | 12.5 (≈ 34.2 µM) | 50 (≈ 137 µM) | 100 (≈ 274 µM) | 100 (≈ 274 µM) | 50 (≈ 137 µM) | – |
| O=C(N[C@H](CO)[C@H](O)c1ccc([N+](=O)[O-])cc1)C(Cl)Cl [CHLORAMPHENICOL] | 12.5 (≈ 38.7 µM) | 12.5 (≈ 38.7 µM) | 50 (≈ 155 µM) | 12.5 (≈ 38.7 µM) | 12.5 (≈ 38.7 µM) | 50 (≈ 155 µM) | 50 (≈ 155 µM) | 12.5 (≈ 38.7 µM) | 12.5 (≈ 38.7 µM) | 12.5 (≈ 38.7 µM) | – | – | – | – |
| CC(=O)N1CCN(c2ccc(OCC3COC(Cn4ccnc4)(c4ccc(Cl)cc4Cl)O3)cc2)CC1 (configuration not stated) [KETOCONAZOLE] | – | – | – | – | – | – | – | – | – | – | 50 (≈ 94.1 µM) | 25 (≈ 47 µM) | 50 (≈ 94.1 µM) | – |
